Most compounds without a hit are left out; they make up all but 3.7% or so of the library.
SR-BI DiI-HDL act – SR-BI HDL lipid transfer activation | 320,000 compounds, 0.096% hits | CHO ldlA[mSR-BI] cells, DiI-HDL uptake fluorescence, 3 h; 100 = double the neutral-control signal | AID 504775 | activation, % at 12.5 µM;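 active = mean replicate activation of at least 60% and every replicate at or above 60%; inconclusive = mean or all-replicate condition met, but not both; inactive = mean below 60% and not all replicates reaching 60%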;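 also: 0% = median plate neutral-control signal and 100% = twice that signal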
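Material – SR-BI-overexpressing, LDLR-lacking CHO cells · Medium – BSA-supplemented, HEPES-buffered Ham's F12, pH 7.4 · Doses – single concentration · Times – compound with DiI-HDL co-incubation, 3 h at 37 °C · Measured by – bottom-read fluorescence, 550/595 nm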
AHR act – human AHR activation. activation, % at 5 µM. P35869. 320,000 compounds, 2.5% hits. AHR-responsive luciferase reporter cells, luminescence. AID 2796; in the data active = activation above about 47%;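 also: 0% = vehicle wells and 100% = reference agonist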
JMJD2C inh – inhibitors of human GASC-1 (JMJD2C) demethylase; GST-JMJD2C(1-420) H3K9me3 demethylation, DELFIA europium; 330,000 compounds, 0.069% hits; Q9H3R0; inhibition, % at 2.35 µM; AID 2099;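 active = more than half of a compound's replicate wells show inhibition beyond 50%, single wells judged on their own value; inconclusive = some, but no more than half, of replicates pass 50% inhibition; inactive = no replicate passes 50% inhibition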;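 also: signal counts dimethyl H3K9 product captured on neutravidin plate; 0% = median of DMSO wells and 100% = 0.3 times that DMSO median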
Target sequence (Q9H3R0 1-420 limits assumed): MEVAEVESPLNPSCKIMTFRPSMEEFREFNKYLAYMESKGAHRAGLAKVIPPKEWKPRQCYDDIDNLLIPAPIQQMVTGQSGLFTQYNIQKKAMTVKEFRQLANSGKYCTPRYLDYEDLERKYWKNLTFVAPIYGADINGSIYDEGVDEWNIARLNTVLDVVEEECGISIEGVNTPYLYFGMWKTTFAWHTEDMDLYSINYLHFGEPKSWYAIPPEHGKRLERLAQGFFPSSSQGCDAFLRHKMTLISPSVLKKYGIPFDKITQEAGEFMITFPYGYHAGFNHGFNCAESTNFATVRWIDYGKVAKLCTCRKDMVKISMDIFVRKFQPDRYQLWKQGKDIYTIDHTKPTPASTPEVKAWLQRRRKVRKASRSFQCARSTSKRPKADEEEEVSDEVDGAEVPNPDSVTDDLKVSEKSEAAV
FXN GAA850 act – increases GAA850 frataxin promoter reporter activity; HEK293 lucGAA850 FXN promoter luciferase reporter, 24 h; percent of 10 µM SAHA response; activation, % at 6 µM; 360,000 compounds, 0.56% hits;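 active = activation above the average of all compounds screened plus 3 SD, cutoff fixed separately per campaign, cut at about 7.5% in these data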;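 also: 0% = DMSO wells and 100% = 10 µM SAHA wells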
SR-BI HDL uptake – blocks mouse SR-BI lipid uptake from DiI-HDL | AID 488896 | inhibition, % at 12.5 µM | ldlA[mSR-BI] CHO cells, DiI-HDL uptake fluorescence, 3 h | 320,000 compounds, 0.96% hits;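 active = mean replicate inhibition of at least 70% and a set share of replicates each scoring 70 or more; inconclusive = meets just one of the two criteria; inactive = fails both criteria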;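 also: 0% = median of neutral control wells and 100% = median of positive control wells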
The depositor's hits bear a star; ? = inconclusive; · = no result shown.

SMILES	SR-BI DiI-HDL act	AHR act	JMJD2C inh	FXN GAA850 act	SR-BI HDL uptake
CCOc1ccc(Br)cc1C(=O)N/N=C/c1c[nH]c2ccccc12	-27	47*	-1	1	27
O=C(CNC(=O)c1ccccc1F)Nc1ccccc1C(F)(F)F	9	-1	14	1	-9
Cc1ccc(C(=O)Nc2ccccc2N2CCCCC2)cc1[N+](=O)[O-]	-65	29	0	2	65
Cc1ccnc(NS(=O)(=O)c2ccc(NC(=O)c3ccccc3F)cc2)n1	23	58*	-6	0	-23
CC(=O)c1c(C)[nH]c(C(=O)Nc2ccc(C)cc2Br)c1C	-36	52*	-3	4	36
N/C(=N\OC(=O)C1CCCCC1)c1ccc(Br)cc1	·	-5	6	2	·
Cc1ccc(C(=O)Nc2cccc([N+](=O)[O-])c2)cc1S(=O)(=O)Nc1ccc(C(=O)O)cc1	-6	-3	-4	2	6
Cc1ccc(-c2nn(-c3ccc(F)cc3)cc2C(=O)NC2CCC(O)CC2)cc1 (stereo not drawn)	-50	-1	-3	-1	50
COc1cc(/C=C2\SC(=O)NC2=O)ccc1Oc1ccc([N+](=O)[O-])cc1[N+](=O)[O-]	-6	2	6	3	6
Cc1cc(OCC(=O)Nc2cccnc2)c2c(C)c(C)c(=O)oc2c1	-3	78*	-9	-1	3
Cc1cc(Cl)ccc1NC(=O)C1CCCN1C(=O)c1cccs1 (stereo not drawn)	36	0	54	-1	-36
O=C(NC1CC1)c1cccc(NC(=O)c2cnn(-c3ccccc3)n2)c1	-23	59*	1	-2	23
Cc1cccc(NS(=O)(=O)c2cc(NC(=O)CC(=O)c3ccc([N+](=O)[O-])cc3)ccc2C)c1	·	·	12	·	·
COc1ccc(-c2csc(NC(=O)[C@H](C)N3C(=O)C4CC=CCC4C3=O)n2)cc1OC (stereo partly drawn)	-71	1	2	0	71*
CC(C)(C)OC(=O)C[C@@H]1C/C=C\C[C@H](CC(=O)N(CCO)Cc2ccccc2)C(=O)N2CCC[C@H]2COC1=O	-9	0	8	0	9
Cc1cc2c(C)nc(Cc3ccccc3)nc2o1	·	54*	4	0	·
CCn1ncc(Cl)c1C(=O)Nc1ccc2c(c1)CCC2	-27	19	-19	6	27
O=C(Cn1cc(C(F)(F)F)ccc1=O)N/N=C/c1ccc(Cl)cc1	-7	-1	-2	2	7
NC(=O)c1cc(NC(=O)CCc2nc3ccccc3s2)cc(C(N)=O)c1	20	1	2	1	-20
Cc1cc(C)nc(NC(N)=NC(C)c2ccccc2)n1 (stereo not drawn)	·	23	51*	·	·
O=C(Nc1cccc(S(=O)(=O)N2CCOCC2)c1)c1ccc(Cl)c([N+](=O)[O-])c1	-35	12	63	-1	35
Cc1nc(N2CCOCC2)nc(N2CCN(c3ccccc3)CC2)c1[N+](=O)[O-]	-78	0	-13	1	78*
O=C(Nc1ccc(Cl)c(S(=O)(=O)N2CCOCC2)c1)c1cccs1	5	3	7	-1	-5
O=C1NC(=O)C([N+](=O)[O-])=C(O)C1=O	·	·	·	-1	·
COc1cc(OC)cc(-c2cc3ncccc3cn2)c1	-14	22	18	5	14
SMILES	SR-BI DiI-HDL act	AHR act	JMJD2C inh	FXN GAA850 act	SR-BI HDL uptake
COc1ccccc1/C=C/C=N/n1c(-c2n[nH]c3c2CCC3)n[nH]c1=S	·	55*	-2	0	·
COc1ccc(-c2csc(NC(=O)CCCc3nc4ccccc4c(=O)[nH]3)n2)cc1OC	-23	1	5	0	23
COc1ccc(Cl)cc1NC(=O)CN(C)C(=O)Cn1cnc2c1c(=O)n(C)c(=O)n2C	28	-2	5	3	-28
CCCCC1OC23CCCCC2C(C#N)(C(=N)O3)C1(C#N)C#N (stereo not drawn)	81*	2	9	-1	-81
N=c1c(-c2nc3ccccc3[nH]2)cc(C(=O)c2ccco2)nn1-c1ccccc1	-73	47	13	2	73*
Cc1ccc(C)c2sc(N)nc12	-2	2	2	3	2
COC(=O)c1ccccc1-c1ccc(/C=N/NC(N)=O)o1	14	2	10	2	-14
O=C(NN=C(Cc1ccccc1)Cc1ccccc1)c1ccccc1O	299*	13	3	6	-298
Cc1cc(N/N=C/c2ccc(O)c(C)c2O)nc(-c2ccccc2O)n1	-104	1	4	-9	104*
Cc1ccc(-c2cc(C(=O)Nc3ccccn3)c3ccccc3n2)o1	-35	5	0	-2	35
CCN1CCN(Cc2ccc(NC(=O)c3cc(NC(=O)c4cc5cccc(OC)c5o4)cc(OC)c3)cc2C(F)(F)F)CC1	-29	16	-6	0	29
CCCc1ccc2oc(C(=O)NCCc3cnn(C)c3)c(C)c2c1	-4	49*	3	5	4
COc1ccc(C(=O)NC2CCN(CC(=O)Nc3cccc(C)c3)CC2)cc1OC	-80	-1	-1	-3	80*
O=C(COC(=O)C1CCCCC1)Nc1cccc(Br)c1	63*	0	4	2	-63
COc1cc(-c2cnc3c(NC(C)=O)cc(-c4cccc(C(=O)NCCO)c4)cn23)cc(OC)c1OC	·	·	·	2	·
COc1ccc(/C=N/Nc2cc(C)nc3c(C)cccc23)cc1	-29	71*	-4	1	29
COc1ccccc1Nc1ncc(C(=O)N2CCC(C(N)=O)CC2)c2ccccc12	-18	5	-2	2	18
CC(C)(C)C(=O)CN1C2=NCCCN2c2ccccc21	42	3	4	1	-42
CCN1C[C@@H]2[C@@H]3C(=O)N(Cc4ccccc4)C(=O)[C@@H]3[C@](Cc3ccccc3)(C1=O)N2C(=O)c1ccc(Cl)cc1	8	·	·	-2	-8
Cc1ccc(N=C2S/C(=C/c3cccc(OCC(=O)O)c3)C(=O)N2C)cc1C	36	3	-17	6	-36
Cc1ccc(NC(=O)c2cc(C(=O)Nc3ccc(C)cc3)n(C)n2)cc1	-12	62*	6	-1	12
Cc1cc(N2CCN(C)CC2)n2nc(-c3ccc(Cl)cc3)nc2n1	-17	3	5	3	17
O=c1c2[nH]cnc2n(-c2cccc(Br)c2)c(=O)n1Cc1ccccc1	0	2	10	7	0
N#C/C(=C\c1c[nH]c2ccccc12)C(=O)NC1CCCC1	-11	64*	-20	4	11
COc1ccc(OC)c(NC(=O)C2CCN(C(=O)C3CC(=O)N(c4ccc(C)cc4)C3)CC2)c1 (stereo not drawn)	·	1	-8	-2	·
COc1ccc(Br)cc1C1=CC(=O)C[C@H](c2ccc(F)cc2)C1	·	·	·	-1	·

From PubChem BioAssay
